{"data": "Experimental data from different studies", "target": "Serine/threonine-protein kinase PLK4 (PLK4, Homo sapiens, UniProt O00444)", "One construct used (O00444 1-970)": "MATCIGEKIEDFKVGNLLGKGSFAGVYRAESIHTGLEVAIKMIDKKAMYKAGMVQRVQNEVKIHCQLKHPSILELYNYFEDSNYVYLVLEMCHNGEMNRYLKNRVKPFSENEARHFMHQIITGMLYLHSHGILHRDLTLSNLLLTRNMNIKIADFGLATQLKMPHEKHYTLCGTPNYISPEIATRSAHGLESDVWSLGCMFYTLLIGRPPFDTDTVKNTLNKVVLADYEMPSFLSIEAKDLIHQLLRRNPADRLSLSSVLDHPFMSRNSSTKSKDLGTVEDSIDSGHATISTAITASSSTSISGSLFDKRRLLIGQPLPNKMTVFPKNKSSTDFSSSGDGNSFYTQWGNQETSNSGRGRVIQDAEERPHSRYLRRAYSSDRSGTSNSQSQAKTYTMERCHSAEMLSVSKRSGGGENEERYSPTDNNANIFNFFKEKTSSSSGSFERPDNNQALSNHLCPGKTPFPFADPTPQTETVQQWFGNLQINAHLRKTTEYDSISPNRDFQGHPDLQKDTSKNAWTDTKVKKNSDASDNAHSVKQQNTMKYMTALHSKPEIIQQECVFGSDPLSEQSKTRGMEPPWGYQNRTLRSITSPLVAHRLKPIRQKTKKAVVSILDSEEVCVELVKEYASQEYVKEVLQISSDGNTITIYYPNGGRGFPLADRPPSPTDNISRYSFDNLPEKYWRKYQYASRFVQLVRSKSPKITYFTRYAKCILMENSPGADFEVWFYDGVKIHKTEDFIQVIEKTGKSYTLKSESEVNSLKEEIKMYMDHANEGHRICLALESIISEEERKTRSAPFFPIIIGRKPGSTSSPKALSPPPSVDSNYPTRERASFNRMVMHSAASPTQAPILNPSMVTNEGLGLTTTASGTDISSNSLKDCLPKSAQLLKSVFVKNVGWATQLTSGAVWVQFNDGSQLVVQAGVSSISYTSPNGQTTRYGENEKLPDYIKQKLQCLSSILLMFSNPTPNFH", "note": "Compare with care: the assays were run in different laboratories."}
{"Structure (SMILES)": "Cc1sc(C(=O)NC2COC2)cc1-n1cc(NC(=O)Nc2c(F)cccc2Cl)cn1", "effect on": "enzyme activity", "action": "inhibitor", "tested at": "10 µM", "endpoint": "remaining activity", "result": "100%"}
{"Structure (SMILES)": "COc1cc(Cl)c(C(=O)N[C@@H](CN[C@H]2CC[C@@H](N)CC2)Cc2ccc(C#N)cc2)cc1-c1ccc(CN[C@H](C)c2ccc(C)cc2)o1", "effect on": "enzyme activity", "action": "inhibitor", "tested at": "1 µM", "endpoint": "remaining activity", "result": "83%"}
{"Structure (SMILES)": "CC(C)(O)[C@H]1CC[C@H](Nc2ccc3ncc(-c4cccc(C(F)(F)F)c4)n3n2)CC1", "effect on": "enzyme activity", "action": "inhibitor", "tested at": "1 µM", "endpoint": "remaining activity", "result": "101%"}
{"Structure (SMILES)": "O=C(Nc1cccnn1)N1CC(C/C=C/c2cncc(Oc3ccc(C(F)(F)F)cn3)n2)C1", "effect on": "cell-free assay", "technique": "competition with immobilised ligand", "tested at": "1 µM", "endpoint": "remaining binding", "result": "98%"}
{"Structure (SMILES)": "CN1CC(Oc2cnc(C#N)cc2-c2ccn3nc(NC(=O)C4CC4)cc3c2)C1", "effect on": "enzyme activity", "action": "inhibitor", "tested at": "1 µM", "endpoint": "inhibition", "result": "-5%"}
{"Structure (SMILES)": "Cc1ccc(C(=O)Nc2ccc(CN3CCN(C)CC3)c(C(F)(F)F)c2)cc1C#Cc1cnc2cccnn12", "effect on": "enzyme activity", "action": "inhibitor", "tested at": "23.5 nM", "endpoint": "remaining activity", "result": "84%"}
{"Structure (SMILES)": "CC(C)(C)c1nc(-c2cccc(NS(=O)(=O)c3c(F)cccc3F)c2F)c(-c2ccnc(N)n2)s1", "effect on": "enzyme activity", "action": "inhibitor", "technique": "radiometric", "tested at": "1 µM", "endpoint": "remaining activity", "result": "6%"}
{"Structure (SMILES)": "Nc1ncnc2occ(-c3ccc(NC(=O)Nc4cc(C(F)(F)F)ccc4F)cc3)c12", "effect on": "cell-free assay", "action": "inhibitor", "tested at": "20 µM", "endpoint": "remaining signal", "result": "0.55%"}
{"Structure (SMILES)": "CC(C)(C)c1nc2c(s1)c1nc(N)ncc1c1ccc(NS(=O)(=O)c3c(F)cccc3F)c(F)c12", "effect on": "enzyme activity", "action": "inhibitor", "technique": "radiometric", "tested at": "1 µM", "endpoint": "remaining activity", "result": "44%"}
{"Structure (SMILES)": "COc1cc2nccc(Oc3ccc(NC(=O)Nc4ccc(F)cc4F)c(F)c3)c2cc1OC", "effect on": "thermal stability", "technique": "DSF", "tested at": "10 µM", "endpoint": "ΔTm", "result": "5 to 10 °C"}
{"Structure (SMILES)": "CN(C)c1ncnc(-c2ccc3nc(Nc4cc(CN5CCN(C(=O)CC(F)(F)F)CC5)ccn4)[nH]c3c2)c1Cl", "effect on": "cell-free assay", "technique": "competition with immobilised ligand", "tested at": "1 µM", "endpoint": "remaining binding", "result": "76%"}
{"Structure (SMILES)": "O=C(Nc1cnn(-c2csc(C(=O)NC3COC3)c2)c1)Nc1ccccc1Cl", "effect on": "enzyme activity", "action": "inhibitor", "tested at": "5 µM", "endpoint": "remaining activity", "result": "88.2%"}
{"Structure (SMILES)": "Cc1ccc(C(=O)NCc2ccsc2)cc1C#Cc1cn(C(C)C)c2ncnc(N)c12", "effect on": "enzyme activity", "action": "inhibitor", "tested at": "1 µM", "endpoint": "activity vs control", "result": "75%"}
